For 61 compounds, inhibition and IC50 results are on record in ChEMBL document CHEMBL4020742, “Design and optimization of purine derivatives as in vivo active PDE10A inhibitors” (Bioorg Med Chem, 2017).

The target of test [1] is T1, cAMP and cAMP-inhibited cGMP 3',5'-cyclic phosphodiesterase 10A (Homo sapiens, UniProt Q9Y233). The test can be described thus: Inhibition of recombinant human N-terminal GST-tagged PDE10A1 (2 to 789 residues) expressed in baculovirus infected Sf9 cells at 5 uM using fluorescein-labeled cAMP as substrate preincubated for 15 mins followed by substrate addition measured after 30 mins by IMAP fluorescence polarization assay relative to control. The gist of the method: (§1)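 Recombinant PDE4A1A, PDE2A1 or PDE10A1 was incubated with compound (1% DMSO, duplicate) for 15 min at RT. Fluorescein-cAMP was then added for 30 min at RT, and the reaction was stopped with IMAP binding reagent (1 h, dark). FP was read at Ex485/Em535. Inhibition was set against no-enzyme and DMSO controls. IC50 came from a four-parameter logistic fit; values are the mean of at least two measurements.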
(Polarisation of emitted light reports the rotation of a fluorescent probe.)

Test [2] has as its target T1, cAMP and cAMP-inhibited cGMP 3',5'-cyclic phosphodiesterase 10A. The test can be described thus: Inhibition of recombinant human N-terminal GST-tagged PDE10A1 (2 to 789 residues) expressed in baculovirus infected Sf9 cells using fluorescein-labeled cAMP as substrate preincubated for 15 mins followed by substrate addition measured after 30 mins by IMAP fluorescence polarization assay. The gist of the method:
as §1

pIC50: −log10 of the molar value.

T1 sequence (Q9Y233 whole entry, the tested form may be a part): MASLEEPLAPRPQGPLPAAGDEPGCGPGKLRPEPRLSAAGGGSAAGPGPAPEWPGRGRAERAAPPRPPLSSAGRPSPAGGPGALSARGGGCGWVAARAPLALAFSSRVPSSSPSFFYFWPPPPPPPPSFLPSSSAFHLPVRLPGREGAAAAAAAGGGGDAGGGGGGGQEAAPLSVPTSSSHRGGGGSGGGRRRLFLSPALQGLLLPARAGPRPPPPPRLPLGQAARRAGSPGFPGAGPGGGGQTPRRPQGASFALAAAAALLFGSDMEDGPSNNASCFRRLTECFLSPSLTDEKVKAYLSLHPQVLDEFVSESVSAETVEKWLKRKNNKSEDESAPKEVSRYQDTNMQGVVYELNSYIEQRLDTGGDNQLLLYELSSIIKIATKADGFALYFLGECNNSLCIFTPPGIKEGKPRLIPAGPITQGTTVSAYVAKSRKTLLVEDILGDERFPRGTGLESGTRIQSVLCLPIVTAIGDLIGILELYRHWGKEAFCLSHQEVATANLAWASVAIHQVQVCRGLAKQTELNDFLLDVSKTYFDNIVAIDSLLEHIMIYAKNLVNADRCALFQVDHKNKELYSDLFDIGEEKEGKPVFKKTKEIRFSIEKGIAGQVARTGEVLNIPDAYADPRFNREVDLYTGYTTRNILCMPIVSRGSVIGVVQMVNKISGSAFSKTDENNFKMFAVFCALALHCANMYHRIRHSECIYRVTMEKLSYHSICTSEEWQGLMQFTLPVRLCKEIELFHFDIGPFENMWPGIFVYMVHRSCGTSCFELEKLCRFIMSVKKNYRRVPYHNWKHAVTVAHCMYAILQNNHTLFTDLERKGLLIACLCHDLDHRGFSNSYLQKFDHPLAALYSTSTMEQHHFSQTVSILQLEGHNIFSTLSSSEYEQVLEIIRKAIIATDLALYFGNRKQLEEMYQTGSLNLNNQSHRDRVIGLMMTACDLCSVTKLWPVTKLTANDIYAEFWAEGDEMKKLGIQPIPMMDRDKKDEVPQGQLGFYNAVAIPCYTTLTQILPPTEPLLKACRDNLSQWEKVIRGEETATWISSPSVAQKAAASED

Take `COc1cc(Cn2cnc3c(N4CCOCC4)ncnc32)cc(OC)c1`: in test [1], the inhibition (in general, the change of the read-out against control, counted positive when it falls) was 85%.
Regarding `Cc1nc2c(N3CCOCC3)ncnc2n1Cc1ccc(-c2ccc(Cl)cc2)cc1`, the inhibition in test [1] is 91%. Also, in test [2], the negative-log IC50 (pIC50) (in general, −log10 of the IC50, conventionally taken in molar units) was 6.77.
In the case of `Cc1nc2c(N3CCOCC3)nccn2c1NCc1ccccc1-c1ccccc1`, the inhibition in test [1] is 75%.
Same read-out and setting: as for `Cc1noc(C)c1-c1ccccc1CNc1c(C)nc2c(N3CCOCC3)nccn12`, the figure is 68%.
Same read-out and setting: for `Cc1nc2c(N3CCOCC3)nccn2c1NCCc1ccc2c(c1)OCO2` the value was 82%; for `O=C(Cn1cnc2c(N3CCOCC3)ncnc21)c1ccccc1`, 11%; for `Cc1nc2c(N3CCOCC3)nccn2c1NCc1ccc(Br)cc1`, 77%.
Same read-out and setting: for `COc1ccc(-c2ccc(CNc3c(C)nc4c(N5CCOCC5)nccn34)cc2)cc1` the value was 87%.
For `Cc1nc2c(N3CCOCC3)nccn2c1NCCc1ccccc1`, the inhibition in test [1] was found to be 74%.
Still for that read-out and setting: for `Cc1nc2c(N3CCOCC3)nccn2c1NC(=O)Cc1ccc2c(c1)OCO2` the value was 44%.
For the compound `Cc1nc2c(N3CCOCC3)ncnc2n1Cc1ccc(C(=O)Nc2ccccc2)cc1`, the inhibition in test [1] is 96%. In addition, in test [2], the negative-log IC50 (pIC50) is 6.89.
For the compound `Cc1nc2c(N3CCOCC3)nccn2c1NCc1ccccc1-c1cncnc1`, the inhibition in test [1] came out at 61%.
Same read-out and setting: as for `Cc1nc2c(N3CCOCC3)nccn2c1NCc1ccccc1-c1ccccc1Cl`, the figure is 87%.
On the same count and under the same terms, for `Cc1nc2c(N3CCOCC3)nccn2c1NCc1ccccc1-c1ccc2ccccc2c1` the value was 63%; for `Cc1nc2c(N3CCOCC3)nccn2c1NCc1ccccc1-c1ccncc1`, 70%.
`CCc1nc2c(N3CCOCC3)ncnc2n1Cc1ccc(-c2ccccc2)cc1`: the inhibition in test [1] was 97%. Further, the negative logarithm of the IC50 (pIC50) in test [2] is 6.77.
Turning to `COc1ccc(CCNc2c(C)nc3c(N4CCOCC4)nccn23)cc1OC`, in test [1], the inhibition amounted to 83%.
Take `Cc1nc2c(N3CCOCC3)nccn2c1NCc1ccccc1-c1cccnc1`: in test [1], the inhibition was 76%.
For the compound `Cc1nc2c(N3CCOCC3)nccn2c1NCc1ccccc1Br`, the inhibition in test [1] amounted to 73%.
`COc1ccc(CCNc2c(C)nc3c(N4CCOCC4)nccn23)c(Br)c1`: in test [1], the inhibition came out at 92%. In test [2], the pIC50 is 6.61.
`Cc1nc2c(N3CCOCC3)nccn2c1NC(=O)Cc1ccc2ccccc2c1`: the inhibition in test [1] was 24%.
With `Brc1ccc(Cn2cnc3c(N4CCOCC4)ncnc32)cc1`, the inhibition in test [1] was determined as 90%. The negative-log IC50 (pIC50) in test [2] was 6.28.
As for `Cc1noc(C)c1-c1ccc(Cn2c(C)nc3c(N4CCOCC4)ncnc32)cc1`, the inhibition in test [1] came out at 96%. In addition, the pIC50 in test [2] was 6.92.
As to `Cc1nc2c(N3CCOCC3)nccn2c1NC(=O)Cc1ccccc1`, in test [1], the inhibition came to 51%.
In the case of `Cc1nc2c(N3CCOCC3)ncnc2n1Cc1ccc(-c2ccccc2)cc1`, the inhibition in test [1] was determined as 99%. Further, the negative logarithm of the IC50 (pIC50) in test [2] is 6.93 to 6.95.
Taken in the same sequence, the figures for `c1ccc(-c2ccc(Cn3cnc4c(N5CCOCC5)ncnc43)cc2)cc1` were 94% and 6.99.
As to `c1ccc2cc(Cn3cnc4c(N5CCOCC5)ncnc43)ccc2c1`, the inhibition in test [1] turned out to be 100%. In addition, the pIC50 in test [2] was 6.97.
Consider `Cc1nc2c(N3CCOCC3)nccn2c1NCCc1c(Cl)cccc1Cl`, for which the inhibition in test [1] is 98%. Moreover, the pIC50 in test [2] was 6.35.
As to `c1ccc(CCn2cnc3c(N4CCOCC4)ncnc32)cc1`, in test [1], the inhibition was 13%.
With `Clc1cccc(Cl)c1Cn1cnc2c(N3CCOCC3)ncnc21`, in test [1], the inhibition turned out to be 70%.
Turning to `Cc1nc2c(N3CCOCC3)nccn2c1NCc1ccc(-c2ccncc2)cc1`, the inhibition in test [1] was 91%. Further, in test [2], the negative logarithm of the IC50 (pIC50) is 6.41.
Take `COc1cccc(CCn2cnc3c(N4CCOCC4)ncnc32)c1`: in test [1], the inhibition amounted to 20%.
Take `Cc1nc2c(N3CCOCC3)nccn2c1NCc1ccccc1-c1cnn(C)c1`: in test [1], the inhibition amounted to 64%.
In the case of `Cc1nc2c(N3CCOCC3)ncnc2n1Cc1ccc(Br)cc1`, the inhibition in test [1] worked out at 93%. Moreover, the pIC50 in test [2] was 6.49.
With `Cc1nc2c(N3CCOCC3)nccn2c1NCc1ccc(-c2ccccc2)cc1`, in test [1], the inhibition worked out at 55%.
The same measure, in the same setting: as for `Cc1ccc(-c2ccc(CNc3c(C)nc4c(N5CCOCC5)nccn34)cc2)cc1`, the figure is 74%.
As to `Cc1nc2c(N3CCOCC3)ncnc2n1Cc1ccc(-c2cccc(Cl)c2)cc1`, the inhibition in test [1] is 93%. Moreover, the negative-log IC50 (pIC50) in test [2] is 6.59.
As to `Cc1nc2c(N3CCOCC3)nccn2c1NCc1ccc(-c2cccnc2)cc1`, in test [1], the inhibition stood at 90%. Besides, in test [2], the pIC50 is 6.28.
Turning to `Cc1nc2c(N3CCOCC3)nccn2c1NCc1ccc(-c2ccccc2Cl)cc1`, in test [1], the inhibition came to 77%.
On to `Cc1ccc(-c2ccccc2CNc2c(C)nc3c(N4CCOCC4)nccn23)cc1`, for which the inhibition in test [1] worked out at 57%.
Same read-out and setting: as for `COc1ccc(-c2ccccc2CNc2c(C)nc3c(N4CCOCC4)nccn23)cc1OC`, the figure is 51%; as for `CCOC(=O)c1ccc(Cn2c(C)nc3c(N4CCOCC4)ncnc32)cc1`, 90%.
As for `Cc1nc2c(N3CCOCC3)nccn2c1NCCc1ccc2ccccc2c1`, the inhibition in test [1] came to 78%.
Same read-out and setting: for `COc1ccc(CC(=O)Nc2c(C)nc3c(N4CCOCC4)nccn23)cc1OC` the value was 50%.
Consider `Cc1nc2c(N3CCOCC3)ncnc2n1Cc1ccc(-c2cccnc2)cc1`, for which, in test [1], the inhibition was determined as 97%. Moreover, the pIC50 in test [2] was 7.21.
Take `Cc1nc2c(N3CCOCC3)nccn2c1NC(=O)Cc1c(Cl)cccc1Cl`: in test [1], the inhibition turned out to be 47%.
The same measure, in the same setting: as for `Cc1nc2c(N3CCOCC3)nccn2c1NCc1ccccc1-c1ccc(C(C)(C)C)cc1`, the figure is 39%.
As to `Cc1noc(C)c1-c1ccc(CNc2c(C)nc3c(N4CCOCC4)nccn23)cc1`, the inhibition in test [1] is 90%. Also, in test [2], the negative logarithm of the IC50 (pIC50) was 6.29.
Consider `Cc1nc2c(N3CCOCC3)ncnc2n1Cc1ccccc1Br`, for which the inhibition in test [1] was 87%.
Still for that read-out and setting: as for `Cc1nc2c(N3CCOCC3)nccn2c1NCc1ccc(-c2cncnc2)cc1`, the figure is 79%; as for `COc1ccc(-c2ccccc2CNc2c(C)nc3c(N4CCOCC4)nccn23)cc1`, 60%; as for `c1ccc(Cn2cnc3c(N4CCOCC4)ncnc32)cc1`, 66%.
On the same count and under the same terms, for `Cc1nc2c(N3CCOCC3)nccn2c1NCc1ccc(-c2ccc(C(C)(C)C)cc2)cc1` the value was 38%.
Same read-out and setting: as for `Cc1nc2c(N3CCOCC3)nccn2c1NCc1ccc(-c2ccc3ccccc3c2)cc1`, the figure is 54%.
`Cc1nc2c(N3CCOCC3)ncnc2n1Cc1ccc(-c2cnc3[nH]ncc3c2)cc1`: the inhibition in test [1] came out at 98%. For the same compound, the negative logarithm of the IC50 (pIC50) in test [2] was 7.22.
As to `Cc1nc2c(N3CCOCC3)nccn2c1NCc1ccc(-c2cnn(C)c2)cc1`, the inhibition in test [1] was 88%.
For `COc1ccc(CCNc2c(C)nc3c(N4CCOCC4)nccn23)c(-c2ccccc2)c1`, the inhibition in test [1] was found to be 93%. In test [2], the pIC50 is 6.47.
Turning to `COc1ccc(CCNc2c(C)nc3c(N4CCOCC4)nccn23)cc1-c1ccccc1`, the inhibition in test [1] was found to be 80%.
As for `COc1ccc(-c2ccc(Cn3c(C)nc4c(N5CCOCC5)ncnc43)cc2)cc1`, the inhibition in test [1] amounted to 94%. Besides, the pIC50 in test [2] is 7.21.
For the compound `Cc1nc2c(N3CCOCC3)ncnc2n1Cc1ccc(-c2ccncc2)cc1`, in test [1], the inhibition came to 96%. In test [2], the negative-log IC50 (pIC50) was 6.94.
In the case of `COc1ccc(CCNc2c(C)nc3c(N4CCOCC4)nccn23)cc1Br`, in test [1], the inhibition turned out to be 81%.
